HTRA1 inh: HTRA1 serine protease inhibitors, primary screen, biochemical, fluorescence polarization, HTS; Q92743; recombinant HTRA1, FP-rhodamine activity-based probe; inhibition, % at 5.96 µM; actives 0.5% (n = 340,000); in the data active means inhibition above about 36%
SIAE primary: human SIAE inhibitors, primary screen, biochemical, fluorescence polarization, FP-Rh probe, 1536-well HTS | SIAE FP-Rh probe binding | inhibition, % at 9.66 µM | actives 0.69% (n = 370,000);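 active means inhibition above a cutoff: mean of compounds within the control limits plus 3 SD of those, cut at about 17% in these data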
TCR-CD3 inh: inhibitors of human TCR-CD3 interaction, primary screen, biochemical, fluorescence, TAMRA-labeled TCR probe | T-cell receptor (TCR) | AID 651800, 2012 | actives 0.37% (n = 360,000) | inhibition, % at 9.4 µM; in the data active means inhibition above about 19%;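 further: recombinant mutant TCR 2C K166C tagged with TAMRA read by polarization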
PRMT1 inh: PRMT1 methyltransferase inhibitors, primary screen, biochemical, fluorescence polarization; Protein arginine N-methyltransferase 1 (Homo sapiens), Q99873; recombinant PRMT1, activity-based probe fluorescence polarization; inhibition, % at 2.79 µM; actives 1.3% (n = 370,000); AID 652257, 2013;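 active means inhibition above about 21% made by adding two undisclosed values, limit read from the data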
mABHD4 FP: ABHD4 inhibitors, primary screen, biochemical, fluorescence polarization, mouse. purified mABHD4, FP-Rh probe fluorescence polarization. inhibition, % at 8.92 µM. actives 0.54% (n = 370,000);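 active means inhibition exceeding the mean over every tested compound plus 3 SD, cut at about 30% in these data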
Target sequence (Q8VD66 whole entry, looked up): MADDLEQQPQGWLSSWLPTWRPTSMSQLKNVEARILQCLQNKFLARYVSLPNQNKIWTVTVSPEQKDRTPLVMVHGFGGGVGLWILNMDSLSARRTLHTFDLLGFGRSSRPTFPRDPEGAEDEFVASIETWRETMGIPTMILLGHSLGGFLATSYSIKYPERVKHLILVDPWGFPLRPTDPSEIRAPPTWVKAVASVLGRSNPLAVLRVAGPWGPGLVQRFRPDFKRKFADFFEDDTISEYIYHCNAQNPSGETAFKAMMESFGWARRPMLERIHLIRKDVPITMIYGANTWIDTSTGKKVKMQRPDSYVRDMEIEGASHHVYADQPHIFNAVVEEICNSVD
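Assay system: wild-type mouse ABHD4 protein; compound: single nominal dose of 8.92 µM, 0.89% DMSO final; schedule: 45 min + 60 min at 25 °C; measured by: FP readout, ex 525 nm / em 598 nm; evaluation: % inhibition of FP-Rh probe binding versus controls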
PRMT1 inh conf: PRMT1 methyltransferase inhibitors, confirmation, biochemical, fluorescence polarization, triplicate | shares compounds with PRMT1 inh | actives 42% (n = 3,300) | recombinant His-PRMT1, activity-based probe fluorescence polarization | AID 687036, 2013 | inhibition, % at 2.79 µM;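 active means mean inhibition across replicates above the hit cutoff derived for the earlier primary screen, cut at about 22% in these data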
Each line names hits and unclear results; the compound was inactive in the other large screens (follow-up assays come after a bar, where shown). Rows were chosen to be rich in hits. Some 2.6% of all compounds tested hit in one or more screens of this group.

CSc1ccc(NC(=O)CSc2nc3[nH]c(=O)cc(O)c3s2)cc1	PRMT1 inh 48 | PRMT1 inh conf inactive
COc1ccc(NC(=S)NNS(=O)(=O)c2ccc3ccccc3c2)c(OC)c1	PRMT1 inh 27 | PRMT1 inh conf inactive
Cn1cnc([N+](=O)[O-])c1S(=O)(=O)c1ccc(Cl)cc1	PRMT1 inh 44 | PRMT1 inh conf inactive
c1ccc2c(C3=NNC(=NC4CC4)SC3)c[nH]c2c1	PRMT1 inh 38 | PRMT1 inh conf inactive
C#CCn1c(CCNC(=O)c2ccco2)nc2ccccc21	none
O=C(/C=C/c1ccco1)Nc1cccc(C(=O)Nc2ccccc2C(=O)O)c1	PRMT1 inh 26 | PRMT1 inh conf 46
CCOc1ccc(C2Nc3cccc4cccc(c34)N2)cc1OC	none
O=C1CC(NCc2ccc3c(c2)OCO3)C(=O)N1Cc1ccc2c(c1)OCO2 (stereo unspecified)	PRMT1 inh 56 | PRMT1 inh conf inactive
Cc1cnc(C(=O)OCC(=O)Nc2cccc(S(=O)(=O)N3CCOCC3)c2)cn1	none
O=C(Nc1ccc(C(=O)O)cc1)/C(=C\c1ccco1)NC(=O)c1ccco1	PRMT1 inh 47 | PRMT1 inh conf inactive
CCC(=S)/C=C1\Sc2ccccc2N1CCCS(=O)(=O)O	PRMT1 inh 34 | PRMT1 inh conf inactive
CC(=O)NC1C(=O)N=C(SCC(=O)Nc2cccc(Cl)c2)NC1=O (stereo unspecified)	PRMT1 inh 39 | PRMT1 inh conf inactive
O=C(c1ccccc1)c1ccccc1N1C(=O)C=CC1=O	PRMT1 inh 85 | PRMT1 inh conf 97
N#CC1=C2SCN(Cc3ccco3)CN2C(=O)CC1c1c(F)cccc1Cl (stereo unspecified)	PRMT1 inh 52 | PRMT1 inh conf inactive
CCC(=O)C1CCCN(C(=O)CCc2nnc(C3(c4ccc(Cl)cc4)CCC3)o2)C1 (stereo unspecified)	none
CCN1C(=O)/C(=C2\SC(=S)N(CCCOC)C2=O)c2ccccc21	none
CCOC(=O)c1ccc(N2C(=O)CC(SCC(=O)Nc3ccc(S(N)(=O)=O)cc3)C2=O)cc1 (stereo unspecified)	PRMT1 inh 82 | PRMT1 inh conf 83
COC(=O)c1ccc2nc(-c3ccc(C)cc3)c(Cc3ccc(C)cc3)n2c1	none (no result: HTRA1 inh)
Oc1c(/C=N/c2ccccn2)sc2ccccc12	PRMT1 inh 25 | PRMT1 inh conf inactive
O=C(CSc1ccccc1)Nc1ccc2sccc2c1	none
O=C(O)c1ccccc1Nc1ccccc1	none
CSc1cccc(NC(=O)c2cccc3cccnc23)c1	none
CC(C)(C)N(NC(=O)Nc1ccccc1)C(=O)c1ccccc1	none
Cc1nc(C)c(C(=O)Nc2nc3c(C)cccc3s2)o1	none
Cc1cccc(OCC(=O)NCCNC(=O)c2ccccn2)c1	none
O=C1C=CC(=O)N1Cc1ccncc1	none
COCCNC(=S)Nc1ccc(N2CCOCC2)c(S(=O)(=O)Nc2ccc(Cl)cc2)c1	none
COc1cccc(NC(=O)CSc2nc3c(sc4ccccc43)c(=O)n2CCN(C)C)c1	PRMT1 inh 68 | PRMT1 inh conf 68
CC(=O)Nc1ccc(NS(=O)(=O)c2ccc(CN3C(=O)c4cccnc4C3=O)cc2)cc1	none
Cc1ccccc1-c1ccc2c(c1)[C@@H]1C[C@H]3[C@@H](CN1CC2)[C@H](C)ON3C	none (no result: HTRA1 inh)
Cc1ccc2cc(C(c3nnnn3C(C)(C)C)N3CCCCCC3)c(=O)[nH]c2c1 (stereo unspecified)	none (no result: SIAE primary, TCR-CD3 inh, PRMT1 inh, mABHD4 FP)
Cc1ccc(CNS(=O)(=O)c2cc(F)ccc2CN2C(=O)c3cccnc3C2=O)o1	PRMT1 inh 25 | PRMT1 inh conf inactive
CCCN(CCC)CCCNC(=O)c1cn(-c2ccc(OC)cc2)c(=O)c2ccccc12	none
N#Cc1c(N)nc2c(c1-c1cccnc1)CCCCC2	none
O=C(CC1Sc2ncnn2C1=O)Nc1ccc(Br)cc1 (stereo unspecified)	PRMT1 inh 53 | PRMT1 inh conf 54
COc1sc(SC)cc1/C=N/NC(=O)c1ccncc1	PRMT1 inh 38 | PRMT1 inh conf inactive
CCN(CC(=O)NCc1ccc(Cl)cc1)C(=O)CSc1ccc(Br)cc1	none
COc1cc(NC(=O)CSc2ncnc3sc4c(c23)CCCC4)c(C(=O)O)cc1OC	PRMT1 inh 32 | PRMT1 inh conf inactive
CC(C)C1Cc2[nH][nH]c(=O)c2C(C2CC2)O1 (stereo unspecified)	none (no result: HTRA1 inh)
CCOC(=O)C1CCCN(C2CC(=O)N(c3ccc(C)cc3)C2=O)C1 (stereo unspecified)	none
O=C(CC(Sc1ccccc1)c1cccs1)c1ccco1 (stereo unspecified)	PRMT1 inh 80 | PRMT1 inh conf 83
O=C(CC(Sc1ccc(Br)cc1)C(=O)O)c1ccc(F)cc1 (stereo unspecified)	PRMT1 inh 80 | PRMT1 inh conf 88
CC(=O)Nc1nc(=O)c2ccccc2s1	PRMT1 inh 44 | PRMT1 inh conf 33
Cc1cc(C)c(NC(=O)c2ccc3c(c2)NC(=O)C(C)S3)c(C)c1 (stereo unspecified)	none
Cc1ccc(S(=O)(=O)/N=C2/NC(=O)/C(=C/c3ccc(Br)o3)S2)cc1	PRMT1 inh 56 | PRMT1 inh conf inactive
Cc1ccnc(NC(c2ccsc2)c2ccc3ccc(C)nc3c2O)c1 (stereo unspecified)	PRMT1 inh 44 | PRMT1 inh conf 50
C=Cc1ccc2c(c1)N(C)C(=C)S2	PRMT1 inh 81 | PRMT1 inh conf 61
CCCCC(=O)Nc1ccc(C(N)=O)cc1	none
c1csc(-c2nc3ccccc3s2)c1	PRMT1 inh 33 | PRMT1 inh conf 34
COC(=O)Cn1cnc2c(nnn2-c2ccc(OC)cc2)c1=O	none
CC(=O)Oc1ccc2c(C)cc(=O)oc2c1C(=O)c1ccccc1	none
NC(=O)/C=C/C(=O)Nc1ccc(Cl)cc1	PRMT1 inh 87 | PRMT1 inh conf 32
COCCn1c(N)c(N(Cc2ccccc2)C(=O)c2ccc(N3CCCC3=O)cc2)c(=O)[nH]c1=O	none
Cc1ccc(C(=O)CCS(=O)(=O)c2ccc(F)cc2)cc1	PRMT1 inh 29 | PRMT1 inh conf 26
CC(Sc1nnc(C2CC2)n1C1CC1)C(=O)Nc1cccc(S(=O)(=O)N(C)C)c1 (stereo unspecified)	PRMT1 inh 37 | PRMT1 inh conf inactive
COc1ccc(-n2sc3ccccc3c2=O)cc1	PRMT1 inh 82 | PRMT1 inh conf 82
Cc1sc2c3ccsc3ccc2[n+]1C	PRMT1 inh 67 | PRMT1 inh conf 59

Screening results (PubChem BioAssay)
